Results taken from ChEMBL document CHEMBL1156045, “Discovery of novel types of inhibitors of S-adenosylmethionine synthesis by virtual screening” (J Med Chem, 2009).
Calls of active or inactive are those of the source. No cut-off for these calls is given here.

Key:
Escherichia coli [1] = assay: Inhibition of Escherichia coli MAT assessed as incorporation of L-[methyl-14C]methionine into S-adenosyl-methionine at 1 mM after 5 to 10 mins by scintillation counting
Procedure, shortened: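 Screen: E. coli MAT (0.25 μM) preincubated 20 min at room temperature with 1 mM compound (15% DMSO final) in Tris·Cl pH 8.0/KCl/MgCl2. 1.5 volumes of reagents added (final 0.1 mM ATP, 0.1 mM [14C]methionine, 10 mM MgCl2). Run 5 min at 25° C, stopped with 25 mM EDTA; AdoMet on P-81 filters counted.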

Escherichia coli [2] = assay: Inhibition of Escherichia coli MAT assessed as time required to achieve half maximal enzyme inhibition at 200 uM after 5 to 10 mins by scintillation counting
Procedure, shortened: (§1)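 Onset of inhibition: 0.3 μM MAT subunits (0.3 μM inhibitor) or 10 μM enzyme (200 μM inhibitor) incubated in 50 mM Tris·Cl, 50 mM KCl, 10 mM MgCl2 with 10 mM ATP or 1 mM L-methionine where present. Aliquots diluted into assay reagents at set times; [methyl-14C]AdoMet on P-81 filters counted.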

Escherichia coli [3] = assay: Antibacterial activity against Escherichia coli RP523 at 1 mM after overnight incubation by filter disk method; type: functional, organism-based
Procedure, shortened: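 E. coli RP523 (hyperpermeable strain): ~30 μl overnight culture spread on LB agar; 5 mm filter disks soaked with 30 μl of 1 mM compound in DMSO, or DMSO control, placed on lawn. Zone of growth inhibition measured after overnight incubation at 37° C.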

Escherichia coli [4] = assay: Inhibition of Escherichia coli MAT assessed as incorporation of L-[methyl-14C]methionine into S-adenosyl-methionine at 200 uM after 5 to 10 mins by scintillation counting in presence of methionine treated before addition of ATP; procedure, shortened: as §1
Saccharomyces cerevisiae = assay: Antifungal activity against Saccharomyces cerevisiae RDY84 at 1 mM after overnight incubation by filter disk method; type: functional, organism-based
Procedure, shortened: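 S. cerevisiae RDY84 (pdr1Δ pdr3Δ) lawn on YDP agar; 5 mm filter disk soaked with 1 mM compound in DMSO, or DMSO control, placed on freshly spread cells. Zone of growth inhibition measured after overnight incubation at 30° C.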

[5] = system: Methanocaldococcus jannaschii; assay: Inhibition of Methanococcus jannaschii MAT at 1 mM treated for 20 mins before addition of substrate
Procedure, shortened: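 M. jannaschii MAT (0.3 μM) preincubated 20 min with 0.1–1.0 mM compound, then assayed as for E. coli enzyme (0.1 mM ATP, 0.1 mM [14C]methionine) at 37° C. [14C]AdoMet on P-81 filters counted.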

Escherichia coli [6] = assay: Inhibition of Escherichia coli MAT assessed as incorporation of L-[methyl-14C]methionine into S-adenosyl-methionine at 200 uM after 5 to 10 mins by scintillation counting in presence of ATP treated before addition of methionine; procedure, shortened: as §1
Escherichia coli [7] = assay: Inhibition of Escherichia coli MAT assessed as lack of recovery of detectable enzyme activity at 0.3 uM up to 20 mins measured after 24 hrs of dialysis
[8] = Inhibition of Escherichia coli MAT assessed as incorporation of L-[methyl-14C]methionine into S-adenosyl-methionine after 5 to 10 mins by scintillation counting
Procedure, shortened: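 Recombinant E. coli MAT (0.3 μM subunits) preincubated 20 min with inhibitor before substrates were added. Assay buffer was 50 mM Tris·Cl pH 8.0, 50 mM KCl, 10 mM MgCl2, 10 mM ATP and 0.5 mM L-[methyl-14C]methionine at 25 °C. Reactions were EDTA-quenched and AdoMet was captured on P-81 filters. Ki came from a nonlinear fit of fractional activity to the tight-binding equation.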

NCI60 = assay: Growth inhibition of human NCI60 cells up to 100 uM; type: functional, cell-based
Procedure, shortened: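 Tested by NCI Developmental Therapeutics Program against the 60 tumour cell line panel in its standard protocol, concentrations up to 100 μM.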

Row | Structure (SMILES) | Activity (Escherichia coli [1]) | Activity (Escherichia coli [2]) [min] | Activity (Escherichia coli [3]) | Activity (Escherichia coli [4]) | Activity (Saccharomyces cerevisiae) | inhibition [5] | Activity (Escherichia coli [6]) | Activity (Escherichia coli [7]) | Ki [8] [nM] | growth inhibition (GI) (NCI60)
1 | Cc1ccc(NC(=O)Nc2cccc(C(F)(F)F)c2)cc1NC(=O)Nc1cccc(C(F)(F)F)c1 | inactive | – | – | – | – | – | – | – | – | –
2 | NS(=O)(=O)c1ccc(NC(=O)Nc2ccc(Cl)cc2[N+](=O)[O-])cc1 | Active | 20 | inactive | Active | inactive | inactive | inactive | Active | 6.9 | inactive
